# In publication PMC3346673 (Toxicological and environmental chemistry, 2012):
# Like-named read-outs stand apart in the source and are kept apart here.
# How the values were obtained:
# [1] = system: rats injected with HgCl2; format: in vivo, rat (Harlan Sprague-Dawley); conditions: for mercury concentration in feces / mercury concentration in urine: 5 day collection, mean ± SEM
# Summary of the method: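 Mature male Harlan Sprague-Dawley rats (389–397 g), four groups of six, housed in pairs. HgCl2 was given sc at 4.06 mg kg−1 in saline under brief isoflurane. Test compound (42.3 mg kg−1, DMSO plus PBS) was given sc 20–30 min later. Non-recipients got saline, so each rat had two injections. Rats were weighed before treatment and before day-6 sacrifice; organs were blotted and weighed. Behaviour was recorded.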
# [2] = Hydroxyl radical absorbance capacity; conditions: Trolox equivalency
# [3] = system: rats injected with lethal doses of mercury chloride; assay: Survival of young rats after lethal doses of mercury chloride; format: in vivo, rat (Sprague-Dawley)
# Summary of the method: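 Thirty-six young male Sprague-Dawley rats (225–245 g) were split into three groups of 12. They received HgCl2 sc under the right abdominal skin at 1.0, 2.0 or 14 mg kg−1. Six per group then got test compound sc on the left side 20–25 min later in isotonic 25% DMSO:75% PBS: 528 micromoles for the two lower doses, 880 micromoles for the top dose.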
# [4] = system: rats; assay: 28 day repeated oral dose toxicity study with clinical chemistry and hematology; format: in vivo, rat (Wistar); conditions: for Ca^2+ / Cl^− / HCT / HGB / K^+ / Mg^2+ / Na^+ / Phosphorus / RBC: mean
# Summary of the method: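 Male and female Wistar rats, 10 of each sex per group, gavaged daily for 28 days with the test compound suspended in corn oil at 0, 0.1, 0.5 or 1.0 g kg−1 body weight day−1.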
# [5] = system: aortic endothelial membranes in culture; conditions: aortic endothelial membranes in culture ref Secor et al. 2011; cited from earlier work
# [6] = Solubility and stability of NBMI and its Hg complex; format: physicochemical
# [7] = Oral absorption, plasma pharmacokinetics after oral gavage; format: in vivo, rat (Sprague-Dawley); conditions: for Tmax / half-life: male, Sprague-Dawley, rat, plasma, po
# [8] = Endotoxin activity; conditions: 1 mg mL^−1, tested undiluted to 1:512 dilution
# [9] = system: Escherichia coli strain WP2 uvrA; assay: Ames test for mutagenic activity; format: cell-based; conditions: reversion of mutations in the tryptophan operon
# [10] = Metabolic profiling with rat liver microsomes; format: in vitro ADME; conditions: incubation with rat liver microsomes, MS identification
# Summary of the method: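 Test compound incubated with human or rat liver microsomes. Products separated by HPLC and identified by electrospray MS and MS:MS, using information-dependent acquisition on the parent ion, enhanced product ion scans, and linear ion trap scanning of trapped fragments.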
# [11] = Oxygen radical absorbance capacity; conditions: Trolox equivalency
# [12] = system: rats; assay: Oral up/down LD-50 determination, gavage in corn oil; format: in vivo, rat (Wistar)
# Summary of the method: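 Up/down design in 3 female Wistar rats (206–208 g). Test compound was suspended in corn oil and given by gavage, three times daily to reach the top level. Testing stopped at 5 g kg−1 body weight.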
# [13] = Group 2 NBMI only, sc 42.3 mg kg^−1, mean ± St Dev
# [14] = Group 4 HgCl2 (4.06 mg kg^−1 sc) + NBMI (42.3 mg kg^−1 sc), mean ± St Dev
# [15] = 0.1, 0.5 and 1.0 g kg^−1 day^−1 gavage, 28 days
# [16] = females, 100 mg kg^−1, end of 28 day daily dosing
# [17] = females, 500 mg kg^−1, end of 28 day daily dosing
# [18] = females, 1000 mg kg^−1, end of 28 day daily dosing
# [19] = males, 100 mg kg^−1, end of 28 day daily dosing
# [20] = males, 500 mg kg^−1, end of 28 day daily dosing
# [21] = males, 1000 mg kg^−1, end of 28 day daily dosing
smiles,measurement,setting,value
"O=C(NCCS)c1cccc(C(=O)NCCS)c1 [NBMI, N,N′-bis(2-mercaptoethyl)isophthalamide]",Body Mass Post Treatment,[1]; [13],374.4 ± 27.7 g
same,Organ Mass Brain (Post Treatment),[1]; [13],1.85 ± 0.04 g
same,Organ Mass Kidney (Post Treatment),[1]; [13],2.80 ± 0.56 g
same,Organ Mass Liver (Post Treatment),[1]; [13],11.7 ± 1.8 g
same,clinically observed toxic effects,[1]; Group 4 Hg + NBMI versus Hg Only,exhibited no signs of discomfort
same,Body Mass Post Treatment,[1]; [14],356.9 ± 46.8 g
same,Organ Mass Brain (Post Treatment),[1]; [14],1.88 ± 0.10 g
same,Organ Mass Kidney (Post Treatment),[1]; [14],3.88 ± 0.69 g
same,Organ Mass Liver (Post Treatment),[1]; [14],11.0 ± 2.1 g
same,mercury concentration in feces,[1]; Hg and NBMI group,23447±4877 Ppb
same,mercury concentration in urine,[1]; Hg and NBMI group,242±52.7 Ppb
same,mercury concentration in feces,[1]; NBMI Only group,110±30 Ppb
same,mercury concentration in urine,[1]; NBMI Only group,0.30±0.1 Ppb
same,effect on organ mercury levels,"[1]; single sc dose of NBMI, organs 5-6 days after injection",did not reduce the mercury levels in the organs
same,HORAC score,[2],"299,000 Trolox units 100g^−1"
same,PERCENT SURVIVAL,"[3]; HgCl2 1 mg kg^−1 sc, NBMI 528 micromoles (150 mg) kg^−1 sc, 0 hrs",100%
same,PERCENT SURVIVAL,"[3]; HgCl2 1 mg kg^−1 sc, NBMI 528 micromoles (150 mg) kg^−1 sc, 6 hrs",100%
same,PERCENT SURVIVAL,"[3]; HgCl2 1 mg kg^−1 sc, NBMI 528 micromoles (150 mg) kg^−1 sc, 12 hrs",100%
same,PERCENT SURVIVAL,"[3]; HgCl2 1 mg kg^−1 sc, NBMI 528 micromoles (150 mg) kg^−1 sc, 24 hrs",100%
same,PERCENT SURVIVAL,"[3]; HgCl2 1 mg kg^−1 sc, NBMI 528 micromoles (150 mg) kg^−1 sc, 48 hrs",100%
same,PERCENT SURVIVAL,"[3]; HgCl2 1 mg kg^−1 sc, NBMI 528 micromoles (150 mg) kg^−1 sc, 72 hrs",100%
same,PERCENT SURVIVAL,"[3]; HgCl2 2 mg kg^−1 sc, NBMI 528 micromoles (150 mg) kg^−1 sc, 0 hrs",100%
same,PERCENT SURVIVAL,"[3]; HgCl2 2 mg kg^−1 sc, NBMI 528 micromoles (150 mg) kg^−1 sc, 6 hrs",100%
same,PERCENT SURVIVAL,"[3]; HgCl2 2 mg kg^−1 sc, NBMI 528 micromoles (150 mg) kg^−1 sc, 12 hrs",100%
same,PERCENT SURVIVAL,"[3]; HgCl2 2 mg kg^−1 sc, NBMI 528 micromoles (150 mg) kg^−1 sc, 24 hrs",100%
same,PERCENT SURVIVAL,"[3]; HgCl2 2 mg kg^−1 sc, NBMI 528 micromoles (150 mg) kg^−1 sc, 48 hrs",100%
same,PERCENT SURVIVAL,"[3]; HgCl2 2 mg kg^−1 sc, NBMI 528 micromoles (150 mg) kg^−1 sc, 72 hrs",100%
same,PERCENT SURVIVAL,"[3]; HgCl2 14 mg kg^−1 sc, NBMI 880 micromoles (250 mg) kg^−1 sc, 0 hrs",100%
same,PERCENT SURVIVAL,"[3]; HgCl2 14 mg kg^−1 sc, NBMI 880 micromoles (250 mg) kg^−1 sc, 6 hrs",100%
same,PERCENT SURVIVAL,"[3]; HgCl2 14 mg kg^−1 sc, NBMI 880 micromoles (250 mg) kg^−1 sc, 12 hrs",100%
same,PERCENT SURVIVAL,"[3]; HgCl2 14 mg kg^−1 sc, NBMI 880 micromoles (250 mg) kg^−1 sc, 24 hrs",100%
same,PERCENT SURVIVAL,"[3]; HgCl2 14 mg kg^−1 sc, NBMI 880 micromoles (250 mg) kg^−1 sc, 48 hrs",67%
same,PERCENT SURVIVAL,"[3]; HgCl2 14 mg kg^−1 sc, NBMI 880 micromoles (250 mg) kg^−1 sc, 72 hrs",67%
same,condition of the surviving rats on long term observation,[3]; surviving 16 rats from all groups observed for three months,No adverse effects were noted
same,deaths and clinical signs,[4]; [15],"No deaths or abnormal weight loss, ataxia, loss of appetite"
same,microscopic and histological analysis of organs,[4]; [15],None of their organs displayed changes indicating toxic effects
same,spleen finding,[4]; [15],mild to moderate B-cell proliferation
same,Ca^2+,[4]; [16],10.78 mg/dL
same,Cl^−,[4]; [16],103 meq L^−1
same,HCT,[4]; [16],43.7%
same,HGB,[4]; [16],15.2 gm DL^−1
same,K^+,[4]; [16],4.81 meq L^−1
same,Mg^2+,[4]; [16],2.64 meq L^−1
same,Na^+,[4]; [16],142 meq L^−1
same,Phosphorus,[4]; [16],7.82 mg/dL
same,RBC,[4]; [16],8.0 mill UL^−1
same,Ca^2+,[4]; [17],10.89 mg/dL
same,Cl^−,[4]; [17],105 meq L^−1
same,HCT,[4]; [17],42%
same,HGB,[4]; [17],15 gm DL^−1
same,K^+,[4]; [17],5.08 meq L^−1
same,Mg^2+,[4]; [17],2.72 meq L^−1
same,Na^+,[4]; [17],143 meq L^−1
same,Phosphorus,[4]; [17],8.15 mg/dL
same,RBC,[4]; [17],8.0 mill UL^−1
same,Ca^2+,[4]; [18],10.84 mg/dL
same,Cl^−,[4]; [18],105 meq L^−1
same,HCT,[4]; [18],40%
same,HGB,[4]; [18],14 gm DL^−1
same,K^+,[4]; [18],4.89 meq L^−1
same,Mg^2+,[4]; [18],2.82 meq L^−1
same,Na^+,[4]; [18],144 meq L^−1
same,Phosphorus,[4]; [18],8.49 mg/dL
same,RBC,[4]; [18],7.6 mill UL^−1
same,Ca^2+,[4]; [19],10.64 mg/dL
same,Cl^−,[4]; [19],105 meq L^−1
same,HCT,[4]; [19],46.2%
same,HGB,[4]; [19],15.6 gm DL^−1
same,K^+,[4]; [19],4.83 meq L^−1
same,Mg^2+,[4]; [19],2.58 meq L^−1
same,Na^+,[4]; [19],143 meq L^−1
same,Phosphorus,[4]; [19],8.23 mg/dL
same,RBC,[4]; [19],8.7 mill UL^−1
same,Ca^2+,[4]; [20],10.6 mg/dL
same,Cl^−,[4]; [20],104 meq L^−1
same,HCT,[4]; [20],45.1%
same,HGB,[4]; [20],15.2 gm DL^−1
same,K^+,[4]; [20],5.03 meq L^−1
same,Mg^2+,[4]; [20],2.62 meq L^−1
same,Na^+,[4]; [20],144 meq L^−1
same,Phosphorus,[4]; [20],8.42 mg/dL
same,RBC,[4]; [20],8.3 mill UL^−1
same,Ca^2+,[4]; [21],10.53 mg/dL
same,Cl^−,[4]; [21],106 meq L^−1
same,HCT,[4]; [21],45.5%
same,HGB,[4]; [21],15.5 gm DL^−1
same,K^+,[4]; [21],5.15 meq L^−1
same,Mg^2+,[4]; [21],2.56 meq L^−1
same,Na^+,[4]; [21],143 meq L^−1
same,Phosphorus,[4]; [21],8.84 mg/dL
same,RBC,[4]; [21],8.5 mill UL^−1
same,prevention of damage induced by mercury exposure,[5],very effective prevention of the damage induced by mercury exposure
same,toxicity on membrane integrity,[5],no toxicity on membrane integrity
same,solubility in 95% ethanol or dimethylsulfoxide (DMSO),[6],readily dissolves
same,solubility in water,[6],water insoluble
same,Tmax,[7]; 7 mg/kg,2.3 ± 1.2 h
same,half-life,[7]; 7 mg/kg,328 ± 105 min
same,Tmax,[7]; 35 mg/kg,2.3 ± 1.2 h
same,half-life,[7]; 35 mg/kg,336 ± 61.2 min
same,absorbance of NBMI into plasma from oral dose,"[7]; oral 7 mg kg^−1, estimated against iv 1 mg kg^−1",13 ± 5.9%
same,absorbance of NBMI into plasma from oral dose,"[7]; oral 35 mg kg^−1, estimated against iv 1 mg kg^−1",15 ± 3.6%
same,endotoxin content,[8],less than one
same,"mutagenicity, Ames analysis",[9],non-mutagenic
same,metabolites detected,[10],only two NBMI modified structures
same,ORAC score,[11],"199,000 Trolox units 100g^−1"
same,LD-50,"[12]; oral gavage in corn oil, female Wistar rats",> 5 g kg^−1 body weight
same,signs of toxicity in LD-50 study,"[12]; up to 5 g NBMI kg^−1 body weight, gavaged 3 times daily",no death or other signs of toxicity with the exception of some diarrhea
